Legend:
[1] = molecular target: Glucagon-like peptide 1 receptor (Homo sapiens, UniProt P43220); test: Activation of human GLP-1 receptor overexpressed in HEK293 cells assessed as cAMP accumulation after 20 mins by HTRF assay; type: functional, cell-based
[2] = Half life in Sprague-Dawley rat plasma at 1000 ng/mL by LC-MS/MS analysis; type: ADME, cell-free
[3] = molecular target: albumin (Homo sapiens, UniProt P02768); test: Binding affinity to human serum albumin at 100 ug/mL after 3 hrs relative to control; type: ADME; conditions: read-out: PB (converted)
albumin, sequence (P02768 whole entry): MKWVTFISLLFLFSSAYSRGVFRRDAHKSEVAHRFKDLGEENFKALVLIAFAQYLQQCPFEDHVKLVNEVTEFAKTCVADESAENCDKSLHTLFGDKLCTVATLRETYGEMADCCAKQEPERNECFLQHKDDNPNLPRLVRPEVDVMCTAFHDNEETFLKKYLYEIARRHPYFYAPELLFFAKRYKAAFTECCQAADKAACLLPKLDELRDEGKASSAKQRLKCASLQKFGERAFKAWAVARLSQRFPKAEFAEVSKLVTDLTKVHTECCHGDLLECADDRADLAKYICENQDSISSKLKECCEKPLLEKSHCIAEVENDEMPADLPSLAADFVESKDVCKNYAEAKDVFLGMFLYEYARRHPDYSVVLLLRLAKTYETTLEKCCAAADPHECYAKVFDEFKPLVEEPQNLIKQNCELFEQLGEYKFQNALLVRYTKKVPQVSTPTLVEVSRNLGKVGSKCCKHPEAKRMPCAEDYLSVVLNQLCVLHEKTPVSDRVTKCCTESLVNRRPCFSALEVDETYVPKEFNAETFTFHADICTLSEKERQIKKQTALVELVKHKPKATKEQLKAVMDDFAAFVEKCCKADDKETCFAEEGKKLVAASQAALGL
How it was run: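 Peptide at 100 μg/mL in PBS (50 μL) was incubated with HSA-conjugated Sepharose resin for 3 h at 25 °C, then centrifuged (1000 rpm, 10 min). Unbound peptide in the supernatant was quantified by micro BCA assay. Nonspecific adsorption was corrected with NHS-inactivated, albumin-free resin.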

Glucagon-like peptide 1 receptor, sequence (P43220 whole entry): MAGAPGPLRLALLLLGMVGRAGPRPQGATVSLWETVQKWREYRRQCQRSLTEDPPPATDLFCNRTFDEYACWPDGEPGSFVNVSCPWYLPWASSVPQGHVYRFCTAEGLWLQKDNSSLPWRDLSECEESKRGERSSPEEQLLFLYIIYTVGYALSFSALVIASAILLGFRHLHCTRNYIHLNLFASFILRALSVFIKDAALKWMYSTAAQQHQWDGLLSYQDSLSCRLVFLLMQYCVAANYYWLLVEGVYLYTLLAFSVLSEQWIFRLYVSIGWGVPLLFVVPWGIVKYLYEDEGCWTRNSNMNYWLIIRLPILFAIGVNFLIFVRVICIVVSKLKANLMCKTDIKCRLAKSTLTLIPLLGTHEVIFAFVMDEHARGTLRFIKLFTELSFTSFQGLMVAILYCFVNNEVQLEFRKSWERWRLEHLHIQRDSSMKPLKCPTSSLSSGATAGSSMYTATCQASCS

Row | SMILES | EC50 [1] [pM] | half-life at 1000 ng/mL [2] [h] | fraction unbound at 3 h, 100 ug/mL [3]
1 | CC[C@H](C)[C@H](NC(=O)[C@H](Cc1ccccc1)NC(=O)[C@H](CCC(=O)O)NC(=O)[C@H](CCCCN)NC(=O)[C@H](C)NC(=O)[C@H](C)NC(=O)[C@H](CCC(N)=O)NC(=O)CNC(=O)[C@H](CCC(=O)O)NC(=O)[C@H](CC(C)C)NC(=O)[C@H](Cc1ccc(O)cc1)NC(=O)[C@H](CO)NC(=O)[C@H](CO)NC(=O)[C@@H](NC(=O)[C@H](CC(=O)O)NC(=O)[C@H](CO)NC(=O)[C@@H](NC(=O)[C@H](Cc1ccccc1)NC(=O)[C@@H](NC(=O)CNC(=O)[C@H](CCC(=O)O)NC(=O)CNC(=O)[C@@H](N)Cc1cnc[nH]1)[C@@H](C)O)[C@@H](C)O)C(C)C)C(=O)N[C@@H](C)C(=O)N[C@@H](Cc1c[nH]c2ccccc12)C(=O)N[C@@H](CC(C)C)C(=O)N[C@H](C(=O)N[C@@H](CCCCN)C(=O)NCC(=O)N[C@@H](CCCNC(=N)N)C(=O)N[C@@H](CSC1CC(=O)N(CCCCCC(=O)Nc2ccc(C(c3c(O)c4ccccc4oc3=O)c3c(O)c4ccccc4oc3=O)cc2)C1=O)C(N)=O)C(C)C (stereo partly specified) | 3.2 | 18.6 | 0.248
2 | CC[C@H](C)[C@H](NC(=O)[C@H](Cc1ccccc1)NC(=O)[C@H](CCC(=O)O)NC(=O)[C@H](CCCCN)NC(=O)[C@H](C)NC(=O)[C@H](C)NC(=O)[C@H](CCC(N)=O)NC(=O)CNC(=O)[C@H](CCC(=O)O)NC(=O)[C@H](CC(C)C)NC(=O)[C@H](Cc1ccc(O)cc1)NC(=O)[C@H](CO)NC(=O)[C@H](CS)NC(=O)[C@@H](NC(=O)[C@H](CC(=O)O)NC(=O)[C@H](CO)NC(=O)[C@@H](NC(=O)[C@H](Cc1ccccc1)NC(=O)[C@@H](NC(=O)CNC(=O)[C@H](CCC(=O)O)NC(=O)CNC(=O)[C@@H](N)Cc1cnc[nH]1)[C@@H](C)O)[C@@H](C)O)C(C)C)C(=O)N[C@@H](C)C(=O)N[C@@H](Cc1c[nH]c2ccccc12)C(=O)N[C@@H](CC(C)C)C(=O)N[C@H](C(=O)N[C@@H](CCCCN)C(=O)NCC(=O)N[C@@H](CCCNC(=N)N)C(N)=O)C(C)C | 6.4 | 1.1 | 0.922
3 | CC[C@H](C)[C@H](NC(=O)[C@H](Cc1ccccc1)NC(=O)[C@H](CCC(=O)O)NC(=O)[C@H](CCCCN)NC(=O)[C@H](C)NC(=O)[C@H](C)NC(=O)[C@H](CCC(N)=O)NC(=O)CNC(=O)[C@H](CCC(=O)O)NC(=O)[C@H](CC(C)C)NC(=O)[C@H](Cc1ccc(O)cc1)NC(=O)[C@H](CO)NC(=O)[C@H](CO)NC(=O)[C@@H](NC(=O)[C@H](CC(=O)O)NC(=O)[C@H](CO)NC(=O)[C@@H](NC(=O)[C@H](Cc1ccccc1)NC(=O)[C@@H](NC(=O)CNC(=O)[C@H](CCC(=O)O)NC(=O)CNC(=O)[C@@H](N)Cc1cnc[nH]1)[C@@H](C)O)[C@@H](C)O)C(C)C)C(=O)N[C@@H](C)C(=O)N[C@@H](Cc1c[nH]c2ccccc12)C(=O)N[C@@H](CC(C)C)C(=O)N[C@H](C(=O)N[C@@H](CSC1CC(=O)N(CCCCCCCCCCCC(=O)Nc2ccc(C(c3c(O)c4ccccc4oc3=O)c3c(O)c4ccccc4oc3=O)cc2)C1=O)C(=O)NCC(=O)N[C@@H](CCCNC(=N)N)C(N)=O)C(C)C (stereo partly specified) | 18.1 | 38.6 | 0.168
4 | CC[C@H](C)[C@H](NC(=O)[C@H](Cc1ccccc1)NC(=O)[C@H](CCC(=O)O)NC(=O)[C@H](CCCCN)NC(=O)[C@H](C)NC(=O)[C@H](C)NC(=O)[C@H](CCC(N)=O)NC(=O)CNC(=O)[C@H](CCC(=O)O)NC(=O)[C@H](CC(C)C)NC(=O)[C@H](Cc1ccc(O)cc1)NC(=O)[C@H](CO)NC(=O)[C@H](CO)NC(=O)[C@@H](NC(=O)[C@H](CC(=O)O)NC(=O)[C@H](CO)NC(=O)[C@@H](NC(=O)[C@H](Cc1ccccc1)NC(=O)[C@@H](NC(=O)CNC(=O)[C@H](CCC(=O)O)NC(=O)CNC(=O)[C@@H](N)Cc1cnc[nH]1)[C@@H](C)O)[C@@H](C)O)C(C)C)C(=O)N[C@@H](C)C(=O)N[C@@H](Cc1c[nH]c2ccccc12)C(=O)N[C@@H](CC(C)C)C(=O)N[C@H](C(=O)N[C@@H](CCCCN)C(=O)NCC(=O)N[C@@H](CCCNC(=N)N)C(N)=O)C(C)C | – | 0.8 | 0.937
5 | CC[C@H](C)[C@H](NC(=O)[C@H](Cc1ccccc1)NC(=O)[C@H](CCC(=O)O)NC(=O)[C@H](CCCCN)NC(=O)[C@H](C)NC(=O)[C@H](C)NC(=O)[C@H](CCC(N)=O)NC(=O)CNC(=O)[C@H](CCC(=O)O)NC(=O)[C@H](CC(C)C)NC(=O)[C@H](Cc1ccc(O)cc1)NC(=O)[C@H](CO)NC(=O)[C@H](CSC1CC(=O)N(CCC(=O)Nc2ccc(C(c3c(O)c4ccccc4oc3=O)c3c(O)c4ccccc4oc3=O)cc2)C1=O)NC(=O)[C@@H](NC(=O)[C@H](CC(=O)O)NC(=O)[C@H](CO)NC(=O)[C@@H](NC(=O)[C@H](Cc1ccccc1)NC(=O)[C@@H](NC(=O)CNC(=O)[C@H](CCC(=O)O)NC(=O)CNC(=O)[C@@H](N)Cc1cnc[nH]1)[C@@H](C)O)[C@@H](C)O)C(C)C)C(=O)N[C@@H](C)C(=O)N[C@@H](Cc1c[nH]c2ccccc12)C(=O)N[C@@H](CC(C)C)C(=O)N[C@H](C(=O)N[C@@H](CCCCN)C(=O)NCC(=O)N[C@@H](CCCNC(=N)N)C(N)=O)C(C)C (stereo partly specified) | 26.1 | 13.6 | 0.31
6 | CC[C@H](C)[C@H](NC(=O)[C@H](Cc1ccccc1)NC(=O)[C@H](CCC(=O)O)NC(=O)[C@H](CCCCN)NC(=O)[C@H](C)NC(=O)[C@H](C)NC(=O)[C@H](CCC(N)=O)NC(=O)CNC(=O)[C@H](CCC(=O)O)NC(=O)[C@H](CC(C)C)NC(=O)[C@H](Cc1ccc(O)cc1)NC(=O)[C@H](CO)NC(=O)[C@H](CO)NC(=O)[C@@H](NC(=O)[C@H](CC(=O)O)NC(=O)[C@H](CO)NC(=O)[C@@H](NC(=O)[C@H](Cc1ccccc1)NC(=O)[C@@H](NC(=O)CNC(=O)[C@H](CCC(=O)O)NC(=O)CNC(=O)[C@@H](N)Cc1cnc[nH]1)[C@@H](C)O)[C@@H](C)O)C(C)C)C(=O)N[C@@H](C)C(=O)N[C@@H](Cc1c[nH]c2ccccc12)C(=O)N[C@@H](CC(C)C)C(=O)N[C@H](C(=O)N[C@@H](CSC1CC(=O)N(CCC(=O)Nc2ccc(C(c3c(O)c4ccccc4oc3=O)c3c(O)c4ccccc4oc3=O)cc2)C1=O)C(=O)NCC(=O)N[C@@H](CCCNC(=N)N)C(N)=O)C(C)C (stereo partly specified) | 6.5 | 19.3 | 0.273

The remaining molecules from weak to strong by EC50 [1], led by results:

Row | EC50 [1] [pM] | half-life at 1000 ng/mL [2] [h] | fraction unbound at 3 h, 100 ug/mL [3] | SMILES
7 | 7.3 | 22.1 | 0.198 | CC[C@H](C)[C@H](NC(=O)[C@H](Cc1ccccc1)NC(=O)[C@H](CCC(=O)O)NC(=O)[C@H](CCCCN)NC(=O)[C@H](C)NC(=O)[C@H](C)NC(=O)[C@H](CCC(N)=O)NC(=O)CNC(=O)[C@H](CCC(=O)O)NC(=O)[C@H](CC(C)C)NC(=O)[C@H](Cc1ccc(O)cc1)NC(=O)[C@H](CO)NC(=O)[C@H](CO)NC(=O)[C@@H](NC(=O)[C@H](CC(=O)O)NC(=O)[C@H](CO)NC(=O)[C@@H](NC(=O)[C@H](Cc1ccccc1)NC(=O)[C@@H](NC(=O)CNC(=O)[C@H](CCC(=O)O)NC(=O)CNC(=O)[C@@H](N)Cc1cnc[nH]1)[C@@H](C)O)[C@@H](C)O)C(C)C)C(=O)N[C@@H](C)C(=O)N[C@@H](Cc1c[nH]c2ccccc12)C(=O)N[C@@H](CC(C)C)C(=O)N[C@H](C(=O)N[C@@H](CSC1CC(=O)N(CCCCCC(=O)Nc2ccc(C(c3c(O)c4ccccc4oc3=O)c3c(O)c4ccccc4oc3=O)cc2)C1=O)C(=O)NCC(=O)N[C@@H](CCCNC(=N)N)C(N)=O)C(C)C (stereo partly specified)
8 | 4.9 | 0.6 | 0.939 | CC[C@H](C)[C@H](NC(=O)[C@H](Cc1ccccc1)NC(=O)[C@H](CCC(=O)O)NC(=O)[C@H](CCCCN)NC(=O)[C@H](C)NC(=O)[C@H](C)NC(=O)[C@H](CCC(N)=O)NC(=O)CNC(=O)[C@H](CCC(=O)O)NC(=O)[C@H](CC(C)C)NC(=O)[C@H](Cc1ccc(O)cc1)NC(=O)[C@H](CO)NC(=O)[C@H](CO)NC(=O)[C@@H](NC(=O)[C@H](CC(=O)O)NC(=O)[C@H](CO)NC(=O)[C@@H](NC(=O)[C@H](Cc1ccccc1)NC(=O)[C@@H](NC(=O)CNC(=O)[C@H](CCC(=O)O)NC(=O)CNC(=O)[C@@H](N)Cc1cnc[nH]1)[C@@H](C)O)[C@@H](C)O)C(C)C)C(=O)N[C@@H](C)C(=O)N[C@@H](Cc1c[nH]c2ccccc12)C(=O)N[C@@H](CC(C)C)C(=O)N[C@H](C(=O)N[C@@H](CS)C(=O)NCC(=O)N[C@@H](CCCNC(=N)N)C(N)=O)C(C)C
9 | 3.2 | 0.7 | 0.949 | CC[C@H](C)[C@H](NC(=O)[C@H](Cc1ccccc1)NC(=O)[C@H](CCC(=O)O)NC(=O)[C@H](CS)NC(=O)[C@H](C)NC(=O)[C@H](C)NC(=O)[C@H](CCC(N)=O)NC(=O)CNC(=O)[C@H](CCC(=O)O)NC(=O)[C@H](CC(C)C)NC(=O)[C@H](Cc1ccc(O)cc1)NC(=O)[C@H](CO)NC(=O)[C@H](CO)NC(=O)[C@@H](NC(=O)[C@H](CC(=O)O)NC(=O)[C@H](CO)NC(=O)[C@@H](NC(=O)[C@H](Cc1ccccc1)NC(=O)[C@@H](NC(=O)CNC(=O)[C@H](CCC(=O)O)NC(=O)CNC(=O)[C@@H](N)Cc1cnc[nH]1)[C@@H](C)O)[C@@H](C)O)C(C)C)C(=O)N[C@@H](C)C(=O)N[C@@H](Cc1c[nH]c2ccccc12)C(=O)N[C@@H](CC(C)C)C(=O)N[C@H](C(=O)N[C@@H](CCCCN)C(=O)NCC(=O)N[C@@H](CCCNC(=N)N)C(N)=O)C(C)C
